Results as given in ChEMBL document CHEMBL3045880, “Design and syntheses of novel N-(benzothiazol-5-yl)-4,5,6,7-tetrahydro-1H-isoindole-1,3(2H)-dione and N-(benzothiazol-5-yl)isoindoline-1,3-dione as potent protoporphyrinogen oxidase inhibitors” (J Agric Food Chem, 2011).

Experiments:
Digitaria sanguinalis = assay: Herbicidal activity against Digitaria sanguinalis (hairy crabgrass) assessed as growth inhibition at 150 g/ha postemergence treatment measured after 15 days by Greenhouse test; type: functional; details: post-emergence, 360 h, read-out: GI
In short: (§1)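 Test compounds were made up as 100 g/L emulsifiable concentrates (DMF solvent, Tween-80 emulsifier) and diluted with water. About 20 seeds were sown 1–3 cm deep in clay soil (pH 6.5, 1.6% organic matter) in 9.5 cm pots, kept at 15–30 °C and 50% RH. Postemergence spray was applied to dicots at the 2-leaf stage and monocots at the 1-leaf stage. Controls were untreated and solvent-treated. Injury was scored visually at 15 days, with three replicates.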

Brassica juncea = assay: Herbicidal activity against Brassica juncea assessed as growth inhibition at 150 g/ha postemergence treatment measured after 15 days by Greenhouse test; type: functional; details: post-emergence, 360 h, read-out: GI; in short: as §1
[1] = target: T1, Protoporphyrinogen oxidase (Homo sapiens) (UniProt P50336); assay: Inhibition of Homo sapiens (human) recombinant protoporphyrinogen oxidase by fluorescence detection
T1 sequence (whole entry): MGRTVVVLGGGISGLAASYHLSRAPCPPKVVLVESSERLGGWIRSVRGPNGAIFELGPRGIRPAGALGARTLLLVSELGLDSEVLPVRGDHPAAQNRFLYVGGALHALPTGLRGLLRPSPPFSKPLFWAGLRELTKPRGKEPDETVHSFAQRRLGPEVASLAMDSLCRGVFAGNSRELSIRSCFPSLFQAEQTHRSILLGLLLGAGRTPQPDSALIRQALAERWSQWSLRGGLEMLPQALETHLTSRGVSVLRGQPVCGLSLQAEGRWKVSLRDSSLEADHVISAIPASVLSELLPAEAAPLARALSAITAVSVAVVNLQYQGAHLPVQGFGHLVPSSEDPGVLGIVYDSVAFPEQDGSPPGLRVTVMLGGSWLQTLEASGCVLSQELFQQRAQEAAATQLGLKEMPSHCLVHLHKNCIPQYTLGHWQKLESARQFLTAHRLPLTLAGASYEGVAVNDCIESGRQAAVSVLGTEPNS

Setaria faberi = assay: Herbicidal activity against Setaria faberi (Giant Foxtail) assessed as growth inhibition at 150 g/ha postemergence treatment measured after 15 days by Greenhouse test; type: functional; details: post-emergence, 360 h, read-out: GI; in short: as §1
Amaranthus retroflexus = assay: Herbicidal activity against Amaranthus retroflexus assessed as growth inhibition at 150 g/ha postemergence treatment measured after 15 days by Greenhouse test; type: functional; details: post-emergence, 360 h, read-out: GI; in short: as §1
Echinochloa crus-galli = assay: Herbicidal activity against Echinochloa crus-galli (barnyard grass) assessed as growth inhibition at 150 g/ha postemergence treatment measured after 15 days by Greenhouse test; type: functional; details: post-emergence, 360 h, read-out: GI; in short: as §1
Eclipta prostrata = assay: Herbicidal activity against Eclipta prostrata assessed as growth inhibition at 150 g/ha postemergence treatment measured after 15 days by Greenhouse test; type: functional; details: post-emergence, 360 h, read-out: GI; in short: as §1

Structure (SMILES) | Ki [1] [nM] | inhibition of growth at 150 g/ha (Digitaria sanguinalis) [%] | inhibition of growth at 150 g/ha (Brassica juncea) [%] | inhibition of growth at 150 g/ha (Setaria faberi) [%] | inhibition of growth at 150 g/ha (Amaranthus retroflexus) [%] | inhibition of growth at 150 g/ha (Echinochloa crus-galli) [%] | inhibition of growth at 150 g/ha (Eclipta prostrata) [%]
CCOC(=O)CCCSc1nc2cc(N3C(=O)C4=C(CCCC4)C3=O)c(Cl)cc2s1 | 750 | < 50 | < 50 | < 50 | 80 | < 50 | 60
COC(=O)Sc1nc2cc(N3C(=O)C4=C(CCCC4)C3=O)c(F)cc2s1 | 80 | < 50 | 80 | < 50 | 80 | < 50 | 80
CCOC(=O)CCSc1nc2cc(N3C(=O)C4=C(CCCC4)C3=O)c(F)cc2s1 | 110 | 50 | 80 | < 50 | 80 | 50 | 80
COC(=O)Sc1nc2cc(N3C(=O)C4=C(CCCC4)C3=O)c(Cl)cc2s1 | 520 | < 50 | < 50 | < 50 | 60 | < 50 | 60
CCOC(=O)CSc1nc2cc(N3C(=O)C4=C(CCCC4)C3=O)c(F)cc2s1 | 250 | 60 | < 50 | 60 | 80 | 60 | 50
COC(=O)CSc1nc2cc(N3C(=O)C4=C(CCCC4)C3=O)c(Cl)cc2s1 | 3920 | < 50 | < 50 | < 50 | 60 | < 50 | 60
CCCOC(=O)CSc1nc2cc(N3C(=O)C4=C(CCCC4)C3=O)c(F)cc2s1 | 280 | 60 | 60 | < 50 | 80 | 60 | 80
CC(C)(C)OC(=O)CSc1nc2cc(N3C(=O)C4=C(CCCC4)C3=O)c(F)cc2s1 | 180 | 60 | 80 | < 50 | 80 | < 50 | 80

Further lines, with some results ahead:

Ki [1] [nM] | Structure (SMILES) | inhibition of growth at 150 g/ha (Digitaria sanguinalis) [%] | inhibition of growth at 150 g/ha (Brassica juncea) [%] | inhibition of growth at 150 g/ha (Setaria faberi) [%] | inhibition of growth at 150 g/ha (Amaranthus retroflexus) [%] | inhibition of growth at 150 g/ha (Echinochloa crus-galli) [%] | inhibition of growth at 150 g/ha (Eclipta prostrata) [%]
132000 | CCOC(=O)C(C)Sc1nc2cc(N3C(=O)c4ccccc4C3=O)c(F)cc2s1 (stereo not given) |  |  |  |  |  | 
5520 | CCOC(=O)CCSc1nc2cc(N3C(=O)c4ccccc4C3=O)c(F)cc2s1 |  |  |  |  |  | 
85900 | CCOC(=O)C(C)Sc1nc2cc(N3C(=O)c4ccccc4C3=O)c(Cl)cc2s1 (stereo not given) |  |  |  |  |  | 
2250 | COC(=O)CSc1nc2cc(N3C(=O)c4ccccc4C3=O)c(F)cc2s1 |  |  |  |  |  | 
